# CHO parental Ca: signal in parental CHO cells, OX1R antagonist counter-screen; parental CHO-K1, ATP-induced calcium, Fluo-8 fluorescence; inhibition, % at 5.6 µM; 0.63% of 330,000 active;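 active = inhibition above that plate's mean sample inhibition plus 3 SD, cut at about 26% in these data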;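 note: 0% = ATP-challenged DMSO wells and 100% = DMSO wells without ATP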
#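 Assay system: parental CHO cells; Read-out basis: percent inhibition of ATP-evoked calcium rise, normalized to controls; Benchmarks: ATP and no-ATP DMSO wells; Compound dosing: single nominal dose of 5.6 µM per compound; Signal: Fluo-8 calcium dye fluorescence; Also added: ATP as calcium-mobilizing challenge; Repeats: singlicate.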
# TAAR1 antag: antagonists of human TAAR1; Q96RJ0; CHO RD-HGA16 TAAR1, Fluo-8 calcium fluorescence, antagonist; inhibition, % at 3 µM; 1.5% of 360,000 active; AID 624466;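 active = inhibition above a per-plate cutoff, the mean inhibition of test compounds on that plate plus 3 SD, cut at about 49% in these data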;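 note: 0% = DMSO plus EC80 beta-PEA response and 100% = DMSO alone without agonist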
#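 System: RD-HGA16 CHO cells with stable hTAAR1 and Gα16 | Probe or stimulus: EC80 β-phenethylamine stimulus | Dosing: 3 µM, single point | Times: Dye loading 75 min at 37 °C, then 30 min room temperature | Measured by: Fluo-8 calcium-sensitive fluorescence | Read-out basis: % inhibition of agonist calcium response | Replicates: n of 1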
# OX1R antag-1: blocks the human orexin 1 receptor; inhibition, % at 5 µM; CHO/OX1R cells, Fluo-8 calcium fluorescence, orexin A; 0.43% of 330,000 active; O43613; AID 434989;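 active = inhibition above its plate's threshold, mean inhibition of all tested compounds on the plate plus 3 SD, cut at about 37% in these data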;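 note: 0% = orexin A challenge wells and 100% = SB-334867-A antagonist wells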
# Target sequence (O43613 whole entry, looked up): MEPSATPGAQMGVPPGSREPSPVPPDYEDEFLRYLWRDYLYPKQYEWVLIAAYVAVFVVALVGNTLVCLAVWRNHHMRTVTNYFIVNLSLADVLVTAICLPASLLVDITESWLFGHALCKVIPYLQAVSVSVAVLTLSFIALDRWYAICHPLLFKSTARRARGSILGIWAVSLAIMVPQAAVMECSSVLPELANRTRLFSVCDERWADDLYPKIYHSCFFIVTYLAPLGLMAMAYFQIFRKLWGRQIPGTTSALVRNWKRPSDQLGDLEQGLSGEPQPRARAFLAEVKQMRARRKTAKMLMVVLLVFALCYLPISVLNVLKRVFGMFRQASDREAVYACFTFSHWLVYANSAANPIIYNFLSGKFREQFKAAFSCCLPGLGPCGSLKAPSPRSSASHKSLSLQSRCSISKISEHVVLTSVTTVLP
# TAAR1 agonist: agonists of human TAAR1. activation, % at 3 µM. Q96RJ0. AID 624467. CHO RD-HGA16 TAAR1, Fluo-8 calcium fluorescence; vehicle wells 0%, saturating PEA agonist 100%. 0.99% of 360,000 active;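 active = activation above the mean activation of all test compounds in the run plus 3 SD, cut at about 38% in these data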
#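 System: CHO-derived RD-HGA16 cells with stable Gα16 and human TAAR1. Times: 17-24 h plating, Fluo-8 75 min 37 °C, 30 min RT. Measured by: calcium-sensitive Fluo-8 signal, excitation 470-495, emission 515-575 nm. Read-out basis: % activation relative to PEA EC100 response. Control set: DMSO and PEA EC100. Repeats: no replicates (n 1).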
# GPR7 antag: antagonists of human GPR7 (neuropeptides B/W receptor 1) | GPR7-expressing cells, fluorescence antagonist assay | inhibition, % at 4.4 µM | P48145 | 1.1% of 290,000 active; in the data active = inhibition above about 16%, passing the limit was not always enough;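 note: cells stimulated with the agonist NPW; 0% = agonist with vehicle and 100% = vehicle without agonist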
# OX1R antag-2: antagonists of human orexin 1 receptor (OX1R); O43613; OX1R-expressing cells, FRET antagonist read-out; inhibition, % at 6.6 µM; 1.8% of 330,000 active; in the data active = inhibition mostly above about 38%, no sharp cut-off; inactive = mostly below about 40%;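 note: 0% = agonist challenge alone and 100% = reference antagonist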
# TAAR1 nonsel count: nonselective antagonism, TAAR1 counter-screen; 77% of 2,400 active; inhibition, % at 3 µM; counterscreen cell line, calcium fluorescence, antagonist mode; shares compounds with TAAR1 antag; in the data active = inhibition above about 22%;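 note: CHO-Ga16 host cells stimulated with ATP at an EC80 level; 0% = agonist EC80 plus vehicle and 100% = vehicle without agonist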
# TAAR1 antag conf: confirmation of human TAAR1 antagonists | shares compounds with TAAR1 antag | TAAR1-expressing cells, fluorescence antagonist read-out | inhibition, % at 3 µM | 40% of 2,400 active | AID 651785; in the data active = inhibition above about 49%;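 note: CHO-Ga16 host cells challenged with agonist PEA near its EC80; 0% = agonist at EC80 plus vehicle and 100% = vehicle with no agonist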
# Ga16 ag counter: nonselective Ga16 agonism, counter-screen | 18% of 2,400 active | shares compounds with TAAR1 antag | Ga16-expressing cells, calcium fluorescence, agonist counterscreen | activation, % at 3 µM; in the data active = activation above about 12%;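 note: 0% = vehicle wells and 100% = saturating stimulus response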
# TAAR1 ag counter: TAAR1 agonism, antagonist counter-screen; shares compounds with TAAR1 antag; hTAAR1 cell line, fluorescence activation, agonist mode; activation, % at 3 µM; 2% of 2,400 active; AID 651955; in the data active = activation above about 37%;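 note: CHO cells stably expressing TAAR1 with calcium dye readout; 0% = DMSO vehicle and 100% = full agonist response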
# * = called active by the depositor; · = not tested or not shown. Hits are enriched below; roughly 4.6% of the tested compounds scored in any of these assays.
SMILES,CHO parental Ca,TAAR1 antag,OX1R antag-1,TAAR1 agonist,GPR7 antag,OX1R antag-2,TAAR1 nonsel count,TAAR1 antag conf,Ga16 ag counter,TAAR1 ag counter
Cc1ccc(Nc2cccccc2=O)cc1,-8,-1,-8,10,-8,11,·,·,·,·
CC(=O)Nc1cc(C(=O)OCC(=O)c2ccc(Cl)cc2Cl)ccc1C,-10,10,-20,13,3,0,·,·,·,·
CCC(=O)OCCn1c(=O)c2cc3c(=O)n(CCOC(=O)CC)c(=O)c3cc2c1=O,2,4,-2,1,8,19,·,·,·,·
CC(=O)c1ccccc1NC(=O)COC(=O)c1cc(C)oc1C,-3,54*,-27,34,·,11,4,10,0,5
COc1cccc(CNC(=O)c2ccc(S(=O)(=O)N3CCCC3)cc2)c1,-12,-11,-13,13,0,26,·,·,·,·
CCCCCc1c(-c2cccc(OC)c2)ncn1CCc1ccccc1OC,·,48,·,21,·,·,·,·,·,·
O=C(/C=C/c1ccccc1)Nc1cccc(C(=O)NCCCc2ccccc2)c1,·,77*,·,12,·,·,35*,50*,8,7
c1ccc(-c2cc3c(N4CCN(c5ncccn5)CC4)ncnc3s2)cc1,-31,55*,-35,5,-3,14,30*,50*,4,6
CCCCn1c(=O)n(CC(=O)NCc2ccc(C)cc2)c(=O)c2c1nc(CO)n2CCC,-15,50*,-14,11,-11,21,22*,39,6,4
CCCCNc1c(-c2ccc(OC)c(SC3CCCCC3)c2)nc2cc(C)ccn12,10,84*,-18,9,·,25,40*,49*,4,10
CCS(=O)(=O)c1ccc(-c2csc(-c3ccccc3)n2)c(Cl)c1Cl,-13,68*,-30,14,24,19,24*,24,2,5
Cc1ccc(/C=N/NC(=O)CSc2nnc(-c3ccc(Cl)cc3)n2-c2ccc(Cl)cc2)o1,-23,56*,-5,14,-3,7,22*,52*,7,10
COc1ccc(-c2nc3ccc(C)cn3c2NCc2ccc3c(c2)OCO3)cc1,-21,32,-43,6,1,27,·,·,·,·
CC(=O)c1sc2nc(C)cc(C)c2c1N,-13,5,2,4,7,27,·,·,·,·
COc1cc(OC)c(NC(=O)NNC(=O)C(=O)NC2CC2)cc1Cl,·,-5,·,-1,·,·,·,·,·,·
Cc1onc(-c2c(Cl)cccc2Cl)c1C(=O)c1c[nH]c(C(=O)NCC2CCCO2)c1 (centres undefined),2,62*,-33,26,-7,22,32*,45,11,13
COc1ccc(NC(=O)CSc2ccc3c4c(cccc24)C(=O)c2ccccc2-3)cc1,4,37,3,20,-5,1,·,·,·,·
COc1ccc(CSc2nc(C)cc(C)c2S(C)(=O)=O)cc1,-13,15,-19,2,8,14,·,·,·,·
CC(C)OC(=O)[C@@H](Cc1ccccc1)N[C@H](/C=C/c1ccccc1)[C@@H](O)Cc1ccccc1,·,26,·,0,·,·,·,·,·,·
N#C/C(=C\Nc1ccccc1O)c1nc2ccccc2o1,18,87*,23,9,1,37,48*,73*,10,13
CN(C)CCN1CCN(C2CN(Cc3ccc(F)cc3)S(=O)(=O)C2)CC1 (centres undefined),·,5,·,0,·,·,·,·,·,·
